For one compound, Activity results are on record in ChEMBL document CHEMBL4043093, “2-Oxo-3, 4-dihydropyrimido[4, 5-d]pyrimidinyl derivatives as new irreversible pan fibroblast growth factor receptor (FGFR) inhibitors” (Eur J Med Chem, 2017).

The target in test [1] is Protein kinase C epsilon type (Homo sapiens) (UniProt Q02156). Put plainly: Inhibition of wild-type human partial length PRKCE (A378 to P737 residues) expressed in HEK293 cells assessed as residual activity at 1000 nM after 30 mins by Kinomescan method relative to control. It counts as cell-based.
Test [2] concerns the target Calcium/calmodulin-dependent protein kinase type II subunit alpha (Homo sapiens) (UniProt Q9UQM7). Put plainly: Inhibition of wild-type human partial length CAMK2A (M1 to K328 residues) expressed in Escherichia coli BL21 assessed as residual activity at 1000 nM after 30 mins by Kinomescan method relative to control.
Test [3] concerns the target Ephrin type-B receptor 3 (Homo sapiens) (UniProt P54753). As to the kind of experiment: Inhibition of wild-type human partial length EPHB3 (Q599 to T928 residues) expressed in Escherichia coli BL21 assessed as residual activity at 1000 nM after 30 mins by Kinomescan method relative to control.
The target of test [4] is Tyrosine-protein kinase Fgr (Homo sapiens) (UniProt P09769). Put plainly: Inhibition of wild-type human partial length FGR (L233 to T529 residues) expressed in Escherichia coli BL21 assessed as residual activity at 1000 nM after 30 mins by Kinomescan method relative to control.
The target in test [5] is Tyrosine-protein kinase Tec (Homo sapiens) (UniProt P42680). Put plainly: Inhibition of wild-type human partial length TEC (L341 to D620 residues) expressed in Escherichia coli BL21 assessed as residual activity at 1000 nM after 30 mins by Kinomescan method relative to control.
Tyrosine-protein kinase Tec (Homo sapiens), sequence (P42680 whole entry, the tested form may be a part): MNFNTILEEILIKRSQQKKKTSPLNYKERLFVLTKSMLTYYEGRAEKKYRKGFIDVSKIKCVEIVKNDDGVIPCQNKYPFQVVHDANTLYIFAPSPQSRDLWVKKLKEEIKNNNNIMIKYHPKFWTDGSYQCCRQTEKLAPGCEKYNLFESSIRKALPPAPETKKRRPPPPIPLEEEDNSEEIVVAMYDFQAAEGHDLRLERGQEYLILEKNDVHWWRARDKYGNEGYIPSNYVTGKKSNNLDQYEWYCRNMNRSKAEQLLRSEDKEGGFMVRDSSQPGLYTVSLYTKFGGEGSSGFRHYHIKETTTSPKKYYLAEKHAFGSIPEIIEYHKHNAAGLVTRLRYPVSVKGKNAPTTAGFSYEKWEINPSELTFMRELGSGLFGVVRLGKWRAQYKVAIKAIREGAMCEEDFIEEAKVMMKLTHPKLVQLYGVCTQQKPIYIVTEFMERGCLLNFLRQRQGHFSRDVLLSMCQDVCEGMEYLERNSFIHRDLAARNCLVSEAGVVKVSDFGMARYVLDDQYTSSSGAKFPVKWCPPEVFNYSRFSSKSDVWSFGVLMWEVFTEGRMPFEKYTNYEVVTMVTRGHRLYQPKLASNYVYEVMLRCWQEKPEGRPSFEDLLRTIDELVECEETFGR
The target of test [6] is Serine/threonine-protein kinase B-raf (Homo sapiens) (UniProt P15056). Put plainly: Inhibition of wild-type human partial length BRAF (S429 to E741 residues) expressed in HEK293 cells assessed as residual activity at 1000 nM after 30 mins by Kinomescan method relative to control. In kind it is cell-based.
In test [7] the target is MAP kinase-activated protein kinase 2 (Homo sapiens) (UniProt P49137). As to the kind of experiment: Inhibition of wild-type human partial length MAPKAPK2 (V48 to D345 residues) expressed in Escherichia coli BL21 assessed as residual activity at 1000 nM after 30 mins by Kinomescan method relative to control.
Test [8] addresses Transient receptor potential cation channel subfamily M member 6 (Homo sapiens) (UniProt Q9BX84). Put plainly: Inhibition of wild-type human partial length TRPM6 (Q1723 to I1998 residues) expressed in HEK293 cells assessed as residual activity at 1000 nM after 30 mins by Kinomescan method relative to control. In kind it is cell-based.
The target in test [9] is Mitogen-activated protein kinase kinase kinase 19 (Homo sapiens) (UniProt Q56UN5). Put plainly: Inhibition of wild-type human partial length YSK4 (T1019 to H1328 residues) expressed in HEK293 cells assessed as residual activity at 1000 nM after 30 mins by Kinomescan method relative to control. It counts as cell-based.
Mitogen-activated protein kinase kinase kinase 19 (Homo sapiens), sequence (Q56UN5 whole entry, the tested form may be a part): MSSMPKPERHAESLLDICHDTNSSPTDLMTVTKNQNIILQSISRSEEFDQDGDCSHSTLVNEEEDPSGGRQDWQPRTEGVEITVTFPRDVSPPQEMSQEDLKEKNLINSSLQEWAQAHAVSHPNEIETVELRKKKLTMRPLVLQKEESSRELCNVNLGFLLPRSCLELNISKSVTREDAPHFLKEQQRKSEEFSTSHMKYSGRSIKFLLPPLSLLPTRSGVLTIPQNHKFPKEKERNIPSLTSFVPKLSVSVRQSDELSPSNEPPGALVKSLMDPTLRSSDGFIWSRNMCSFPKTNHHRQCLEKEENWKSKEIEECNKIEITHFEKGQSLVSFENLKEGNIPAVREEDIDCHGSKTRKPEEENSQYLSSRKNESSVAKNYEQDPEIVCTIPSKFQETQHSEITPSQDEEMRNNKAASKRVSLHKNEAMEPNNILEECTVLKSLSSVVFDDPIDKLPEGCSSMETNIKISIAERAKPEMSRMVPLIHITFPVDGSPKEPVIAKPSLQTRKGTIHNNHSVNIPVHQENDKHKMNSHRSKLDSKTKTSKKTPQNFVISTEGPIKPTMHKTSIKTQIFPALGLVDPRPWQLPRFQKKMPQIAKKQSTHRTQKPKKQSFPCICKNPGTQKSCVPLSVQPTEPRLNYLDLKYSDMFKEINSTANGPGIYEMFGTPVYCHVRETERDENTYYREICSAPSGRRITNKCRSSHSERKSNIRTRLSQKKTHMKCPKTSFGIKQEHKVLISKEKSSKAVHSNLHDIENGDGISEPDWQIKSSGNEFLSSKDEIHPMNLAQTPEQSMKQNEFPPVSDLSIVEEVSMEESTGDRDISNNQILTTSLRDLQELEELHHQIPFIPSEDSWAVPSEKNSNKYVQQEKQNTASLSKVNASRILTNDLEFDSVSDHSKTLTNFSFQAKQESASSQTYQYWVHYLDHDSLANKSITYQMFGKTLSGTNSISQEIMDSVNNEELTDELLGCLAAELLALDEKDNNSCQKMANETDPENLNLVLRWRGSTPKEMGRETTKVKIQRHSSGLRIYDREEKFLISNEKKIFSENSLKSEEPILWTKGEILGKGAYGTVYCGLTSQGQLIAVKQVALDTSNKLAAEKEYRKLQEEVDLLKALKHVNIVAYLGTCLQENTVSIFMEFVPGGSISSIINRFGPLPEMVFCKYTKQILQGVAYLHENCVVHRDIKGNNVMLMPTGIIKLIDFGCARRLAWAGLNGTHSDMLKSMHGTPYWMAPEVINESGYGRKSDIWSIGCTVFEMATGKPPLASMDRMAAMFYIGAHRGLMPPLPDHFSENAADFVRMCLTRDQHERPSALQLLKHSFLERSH
Test [10] addresses LIM domain kinase 2 (Homo sapiens) (UniProt P53671). As to the kind of experiment: Inhibition of wild-type human full length LIMK2 (M1 to P638 residues) expressed in Escherichia coli BL21 assessed as residual activity at 1000 nM after 30 mins by Kinomescan method relative to control. The gist of the method: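 Single-concentration screen at 1 µM across a 456-kinase KINOMEscan panel. The read-out is Percent Control for each kinase.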

The target in test [11] is Phosphatidylinositol 4,5-bisphosphate 3-kinase catalytic subunit alpha isoform (Homo sapiens) (UniProt P42336). As to the kind of experiment: Inhibition of wild-type human partial length PIK3CA (R108 to N1068 residues) expressed in HEK293 cells assessed as residual activity at 1000 nM after 30 mins by Kinomescan method relative to control. In kind it is cell-based.
Test [12] addresses Serine/threonine-protein kinase LATS1 (Homo sapiens) (UniProt O95835). As to the kind of experiment: Inhibition of wild-type human partial length LATS1 (Q678 to V1130 residues) expressed in Escherichia coli BL21 assessed as residual activity at 1000 nM after 30 mins by Kinomescan method relative to control.
The target of test [13] is Mast/stem cell growth factor receptor Kit (Homo sapiens) (UniProt P10721). As to the kind of experiment: Inhibition of wild-type human partial length autoinhibited KIT (Y545 to D952 residues) expressed in HEK293 cells assessed as residual activity at 1000 nM after 30 mins by Kinomescan method relative to control. It counts as cell-based.
Test [14] addresses Ephrin type-B receptor 1 (Homo sapiens) (UniProt P54762). Put plainly: Inhibition of wild-type human partial length EPHB1 (P589 to T911 residues) expressed in Escherichia coli BL21 assessed as residual activity at 1000 nM after 30 mins by Kinomescan method relative to control.
The target in test [15] is Hormonally up-regulated neu tumor-associated kinase (Homo sapiens) (UniProt P57058). Put plainly: Inhibition of wild-type human partial length HUNK (A31 to K354 residues) expressed in Escherichia coli BL21 assessed as residual activity at 1000 nM after 30 mins by Kinomescan method relative to control.
Hormonally up-regulated neu tumor-associated kinase (Homo sapiens), sequence (P57058 whole entry, the tested form may be a part): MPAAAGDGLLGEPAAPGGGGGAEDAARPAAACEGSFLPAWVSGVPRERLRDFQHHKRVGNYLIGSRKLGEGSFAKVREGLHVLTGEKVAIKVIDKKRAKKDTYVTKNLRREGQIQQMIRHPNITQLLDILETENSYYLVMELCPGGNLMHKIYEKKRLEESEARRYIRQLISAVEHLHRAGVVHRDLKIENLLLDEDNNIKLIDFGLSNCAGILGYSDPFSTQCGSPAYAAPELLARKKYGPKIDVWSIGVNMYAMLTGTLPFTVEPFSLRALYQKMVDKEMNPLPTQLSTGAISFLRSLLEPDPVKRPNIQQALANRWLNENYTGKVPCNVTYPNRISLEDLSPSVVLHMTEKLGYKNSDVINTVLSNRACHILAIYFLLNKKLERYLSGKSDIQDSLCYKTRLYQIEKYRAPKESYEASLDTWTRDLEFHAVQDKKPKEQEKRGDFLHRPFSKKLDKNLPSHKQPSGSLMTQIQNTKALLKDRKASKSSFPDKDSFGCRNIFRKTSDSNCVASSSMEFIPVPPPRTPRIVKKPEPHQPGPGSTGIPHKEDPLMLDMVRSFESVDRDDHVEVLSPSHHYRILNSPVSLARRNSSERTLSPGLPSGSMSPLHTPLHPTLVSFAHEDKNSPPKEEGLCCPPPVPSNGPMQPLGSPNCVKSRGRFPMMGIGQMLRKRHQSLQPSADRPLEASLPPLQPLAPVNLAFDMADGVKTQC
Test [16] deals with Wee1-like protein kinase 2 (Homo sapiens) (UniProt P0C1S8). Put plainly: Inhibition of wild-type human partial length WEE2 (M204 to K492 residues) expressed in Escherichia coli BL21 assessed as residual activity at 1000 nM after 30 mins by Kinomescan method relative to control.
Wee1-like protein kinase 2 (Homo sapiens), sequence (P0C1S8 whole entry, looked up, the tested form may be a part): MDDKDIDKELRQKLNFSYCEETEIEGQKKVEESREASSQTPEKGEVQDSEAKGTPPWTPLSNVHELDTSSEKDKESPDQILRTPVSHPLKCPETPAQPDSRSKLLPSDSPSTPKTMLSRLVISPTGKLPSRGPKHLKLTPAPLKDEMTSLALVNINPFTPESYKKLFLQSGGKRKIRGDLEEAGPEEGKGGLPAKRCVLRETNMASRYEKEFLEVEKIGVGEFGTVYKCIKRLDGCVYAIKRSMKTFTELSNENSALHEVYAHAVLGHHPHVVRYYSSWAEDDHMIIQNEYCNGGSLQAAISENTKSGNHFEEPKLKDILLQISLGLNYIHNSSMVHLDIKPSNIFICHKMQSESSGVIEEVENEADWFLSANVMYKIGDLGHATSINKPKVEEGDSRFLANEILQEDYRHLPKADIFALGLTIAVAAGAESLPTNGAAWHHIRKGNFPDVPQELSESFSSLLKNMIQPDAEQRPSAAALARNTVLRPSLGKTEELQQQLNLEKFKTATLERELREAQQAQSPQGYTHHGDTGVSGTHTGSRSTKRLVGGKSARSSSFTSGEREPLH
For test [17], the target named is Mitogen-activated protein kinase 7 (Homo sapiens) (UniProt Q13164). Put plainly: Inhibition of wild-type human partial length ERK5 (M1 to A409 residues) expressed in Escherichia coli BL21 assessed as residual activity at 1000 nM after 30 mins by Kinomescan method relative to control.
Test [18] has as its target Casein kinase I isoform gamma-3 (Homo sapiens) (UniProt Q9Y6M4). As to the kind of experiment: Inhibition of wild-type human full length CSNK1G3 (M1 to K447 residues) expressed in Escherichia coli BL21 assessed as residual activity at 1000 nM after 30 mins by Kinomescan method relative to control. Summed up: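 Single-point screen at a fixed 1 µM, run within a 456-kinase DiscoveRx KINOMEscan panel. Each kinase's read-out is Percent Control, i.e. signal relative to a control without compound. Hits were scored by a Percent Control < 35 cut-off, and an S(35) selectivity score was calculated across the non-mutant kinases.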

The target of test [19] is Tyrosine-protein kinase JAK1 (Homo sapiens) (UniProt P23458). As to the kind of experiment: Inhibition of wild-type human partial length JAK1 JH1 catalytic domain (V856 to K1154 residues) expressed in Escherichia coli BL21 assessed as residual activity at 1000 nM after 30 mins by Kinomescan method relative to control.
The target in test [20] is Interleukin-1 receptor-associated kinase 1 (Homo sapiens) (UniProt P51617). Put plainly: Inhibition of wild-type human partial length IRAK1 (R194 to S712 residues) expressed in HEK293 cells assessed as residual activity at 1000 nM after 30 mins by Kinomescan method relative to control. It counts as cell-based.
Interleukin-1 receptor-associated kinase 1 (Homo sapiens), sequence (P51617 whole entry, looked up, the tested form may be a part): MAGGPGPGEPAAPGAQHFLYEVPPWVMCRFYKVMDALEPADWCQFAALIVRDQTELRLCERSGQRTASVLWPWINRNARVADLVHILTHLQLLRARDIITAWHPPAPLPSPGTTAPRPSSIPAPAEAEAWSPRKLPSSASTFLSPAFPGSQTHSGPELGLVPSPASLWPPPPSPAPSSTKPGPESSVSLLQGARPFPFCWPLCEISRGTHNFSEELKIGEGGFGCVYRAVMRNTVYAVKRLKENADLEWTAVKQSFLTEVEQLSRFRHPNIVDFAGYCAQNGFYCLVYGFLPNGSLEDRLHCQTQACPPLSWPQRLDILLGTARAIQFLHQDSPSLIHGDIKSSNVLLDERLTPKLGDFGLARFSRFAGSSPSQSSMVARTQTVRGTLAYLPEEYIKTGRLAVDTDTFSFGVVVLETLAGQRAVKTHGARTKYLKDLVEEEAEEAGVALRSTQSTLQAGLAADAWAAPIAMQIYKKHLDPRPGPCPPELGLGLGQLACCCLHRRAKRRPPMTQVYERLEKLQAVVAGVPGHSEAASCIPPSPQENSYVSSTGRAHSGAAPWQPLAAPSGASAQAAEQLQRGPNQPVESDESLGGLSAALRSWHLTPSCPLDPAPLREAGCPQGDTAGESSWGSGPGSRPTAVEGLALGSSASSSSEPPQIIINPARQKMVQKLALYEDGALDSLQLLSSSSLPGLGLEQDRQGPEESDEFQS
In test [21] the target is Mitogen-activated protein kinase 4 (Homo sapiens) (UniProt P31152). Put plainly: Inhibition of wild-type human partial length ERK4 (M1 to L365 residues) expressed in Escherichia coli BL21 assessed as residual activity at 1000 nM after 30 mins by Kinomescan method relative to control.
Mitogen-activated protein kinase 4 (Homo sapiens), sequence (P31152 whole entry, the tested form may be a part): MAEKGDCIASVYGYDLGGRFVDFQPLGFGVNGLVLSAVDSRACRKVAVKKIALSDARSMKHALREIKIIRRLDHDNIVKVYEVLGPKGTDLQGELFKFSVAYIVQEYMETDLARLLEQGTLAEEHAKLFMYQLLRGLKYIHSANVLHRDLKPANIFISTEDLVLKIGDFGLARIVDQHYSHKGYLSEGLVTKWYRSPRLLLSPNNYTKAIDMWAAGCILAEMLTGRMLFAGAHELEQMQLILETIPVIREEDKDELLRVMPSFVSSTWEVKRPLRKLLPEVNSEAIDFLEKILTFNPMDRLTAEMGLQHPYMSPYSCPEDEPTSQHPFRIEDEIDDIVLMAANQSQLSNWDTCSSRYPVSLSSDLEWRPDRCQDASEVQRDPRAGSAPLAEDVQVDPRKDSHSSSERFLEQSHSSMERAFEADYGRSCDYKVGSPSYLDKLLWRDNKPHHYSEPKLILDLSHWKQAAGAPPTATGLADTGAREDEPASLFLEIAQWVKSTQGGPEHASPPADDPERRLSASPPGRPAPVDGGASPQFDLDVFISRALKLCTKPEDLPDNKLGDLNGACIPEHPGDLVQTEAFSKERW
Test [22] has as its target Protein kinase C eta type (Homo sapiens) (UniProt P24723). Put plainly: Inhibition of wild-type human partial length PRKCH (S324 to P683 residues) expressed in Escherichia coli BL21 assessed as residual activity at 1000 nM after 30 mins by Kinomescan method relative to control.

Casein kinase I isoform gamma-3 (Homo sapiens), sequence (Q9Y6M4 whole entry, looked up, the tested form may be a part, canonical isoform): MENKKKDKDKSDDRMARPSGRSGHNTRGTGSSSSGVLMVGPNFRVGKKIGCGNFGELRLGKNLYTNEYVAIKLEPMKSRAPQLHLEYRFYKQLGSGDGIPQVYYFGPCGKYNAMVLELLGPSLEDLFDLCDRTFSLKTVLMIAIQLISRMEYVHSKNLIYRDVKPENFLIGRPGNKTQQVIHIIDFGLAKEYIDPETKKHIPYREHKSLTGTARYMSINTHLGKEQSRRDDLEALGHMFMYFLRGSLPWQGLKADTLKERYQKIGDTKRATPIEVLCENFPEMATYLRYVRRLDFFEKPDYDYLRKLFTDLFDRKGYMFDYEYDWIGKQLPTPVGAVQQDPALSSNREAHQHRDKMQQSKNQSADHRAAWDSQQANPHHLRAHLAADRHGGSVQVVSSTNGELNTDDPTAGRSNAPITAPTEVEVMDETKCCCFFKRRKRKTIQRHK

`COc1cc(OC)c(Cl)c(N2Cc3cnc(Nc4ccc(F)cc4)nc3N(C3CCN(C(=O)/C=C/CN(C)C)CC3)C2=O)c1Cl`: the Activity was 89% in test [1]; 100% in test [2]; 100% in test [3]; 19% in test [4]; 100% in test [5]; 100% in test [6]. The Activity in [7] came out at 99%; in test [8], 100%; in [9] it was 93%; in [10], 100%; in [11] it was 100%; in test [12], 100%. For the same compound, the Activity worked out at 90% in test [13]; 100% in test [14]; 100% in test [15]; 99% in test [16]; 49% in [17]; 100% in [18]. Moreover, the Activity in test [19] was found to be 93%; in test [20] it was 98%; in [21], 94%; in test [22] it was 91%.
